Measurements from ChEMBL document CHEMBL3632531, “Cafestol, a Bioactive Substance in Coffee, Stimulates Insulin Secretion and Increases Glucose Uptake in Muscle Cells: Studies in Vitro” (2015).
Active and inactive are the calls of the source. The rule behind the calls is not given here.

Key:
[1] = Increase in glucose-stimulated insulin secretion in rat INS-1E cells at 10^-8 M after 72 hrs in presence of 16.7 mM glucose; type: functional
How it was run: (§1)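 INS-1E cells were seeded and grown 72 h at 37 °C in growth medium containing test agent at final 10−12, 10−10 or 10−8 M, with DMSO equalized. After a 15 min preincubation in M-KRB, cells were stimulated 60 min with M-KRB at 3.3 or 16.7 mM glucose. Supernatant insulin was measured by RIA. Mean ± SEM is compared with the control at the matching glucose level.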

[2] = Increase in glucose-stimulated insulin secretion in rat INS-1E cells at 10^-10 M after 60 mins in presence of 16.7 mM glucose; type: functional
How it was run: (§2)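 INS-1E cells were pre-cultured 72 h, then preincubated 15 min in M-KRB (pH 7.4, 1% BSA). They were exposed for 60 min at 37 °C to test agent diluted from a 10−3 M DMSO stock to final 10−12–10−6 M in M-KRB with 16.7 mM glucose, with DMSO equalized across solutions. Insulin in the supernatant was measured by RIA (anti-insulin antibody, 125I-insulin tracer, rat insulin standard), and cell protein by Bradford. Mean ± SEM is reported against the 16.7 mM glucose control.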

[3] = Increase in glucose-stimulated insulin secretion in rat INS-1E cells at 10^-8 M after 72 hrs in presence of 3.3 mM glucose; type: functional; how it was run: as §1
[4] = Increase in glucose-stimulated insulin secretion in rat INS-1E cells at 10^-10 M after 72 hrs in presence of 16.7 mM glucose; type: functional; how it was run: as §1
[5] = Increase in deoxy-D-glucose 2-[1.2-3H(N)] uptake in human Skeletal muscle cells at 10^-8 M after 72 hrs by scintillation counter relative to control; type: functional
How it was run: (§3)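 Differentiated human skeletal muscle cells (2 weeks in differentiation medium, until multinucleated syncytia were visible) were exposed for 72 h to test agent at 10−8 to 10−12 M. Cells were then given a 15 min pulse at 37 °C in modified KRB with 0.1% BSA, 0.1 mM glucose, tritiated deoxy-D-glucose and 100 nM insulin. Uptake was stopped with washes in 50 mM glucose, cells were lysed in NaOH, and counts per min were read by scintillation and compared with untreated control.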

[6] = (§4) Increase in glucose-stimulated insulin secretion in rat INS-1E cells at 1 uM after 60 mins in presence of 16.7 mM glucose; type: functional; how it was run: as §2
[7] = Decrease in glucose-stimulated insulin secretion in rat INS-1E cells at 10^-12 M after 72 hrs in presence of 3.3 mM glucose; parameters: scale not given: the % may be the effect or the level left
[8] = species: Homo sapiens; test: Effect on deoxy-D-glucose 2-[1.2-3H(N)] uptake in human Skeletal muscle cells at 10^-12 to 10^-10 M after 72 hrs by scintillation counter; type: functional; how it was run: as §3
[9] = Increase in glucose-stimulated insulin secretion in rat INS-1E cells at 10^-8 M after 60 mins in presence of 16.7 mM glucose; type: functional; how it was run: as §2
[10] = test system: INS-1E; test: as §4; type: functional; how it was run: as §2

C[C@@]12CCc3occc3[C@H]1CC[C@@]13C[C@@H](CC[C@H]12)[C@@](O)(CO)C3 [CAFESTOL]
Activity [1]: 34% | Activity [2]: 12% | Activity [3]: 27% | Activity [4]: 68% | Activity [5]: 8% | Activity [6]: 16% | Activity [7]: 15% | Activity [8]: inactive | Activity [9]: 12%

CN(CCOc1ccc(CC2SC(=O)NC2=O)cc1)c1ccccn1 (stereo not given) [ROSIGLITAZONE]
Activity [5]: 7%

O=C(/C=C/c1ccc(O)c(O)c1)O[C@@H]1C[C@](O)(C(=O)O)C[C@@H](O)[C@H]1O
Activity [10]: Active

O=C(O)/C=C/c1ccc(O)c(O)c1 [CAFFEIC ACID]
Activity [1]: 16% | Activity [2]: 9% | Activity [6]: 9% | Activity [9]: 18%
